Experimental findings from ChEMBL document CHEMBL1811757, “Discovery of naturally occurring aurones that are potent allosteric inhibitors of hepatitis C virus RNA-dependent RNA polymerase” (J Med Chem, 2011) are described below.

Activity calls are given as the source filed them. The rule behind the calls is not given here.

Data set [1] can be described thus: Inhibition of HCV genotype 1b J4 N-terminal His-tagged NS5Bdelta21 polymerase expressed in Escherichia coli C41(DE3) assessed as amount of double-stranded RNA synthesis. Further details: species or system Hepatitis C virus isolate HC-J4.
For another data set, the system named is HEK293. Put plainly: Cytotoxicity against human HEK293 cells up to 512 uM after 72 hrs by MTT assay. Type of data set: cell-based. Particulars: hek293, 72 h. The essentials:
(§1)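 Cells trypsinized in exponential growth and plated at 2000 (HuH7) or 1000 (HEK293) per well. Allowed to attach 96 h at 37°C, 5% CO2. Drug diluted in medium with 1% DMSO final, then 72 h at 37°C, 5% CO2. Viability read by MTT colorimetric assay.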

The subject of data set [2] is Hepatitis C virus isolate HC-J4. The experiment in a line: Inhibition of HCV genotype 1b J4 N-terminal His-tagged NS5Bdelta21 polymerase expressed in Escherichia coli C41(DE3) assessed as amount of double-stranded RNA synthesis at 20 uM.
Data set [3] has as its system RNA-directed RNA polymerase (Hepacivirus hominis), O39930 [C316Y]. Put plainly: Inhibition of HCV genotype 1b J4 NS5Bdelta21 polymerase C316Y mutant expressed in Escherichia coli C41(DE3) assessed as amount of double-stranded RNA synthesis. Particulars: Hepatitis C virus isolate HC-J4. In a few lines:
(§2)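 N-terminal His6-tagged NS5BΔ21 (C-terminal 21 residues removed) point mutants, made by site-directed mutagenesis, sequence-verified and purified like wild type: Ni-NTA affinity, imidazole elution, dialysis into Tris pH 7.5/sodium acetate/DTT/EDTA/10% glycerol. Cell-free assay quantifies double-stranded RNA synthesized on poly U homopolymeric template with ATP. IC50 determined per mutant.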

Data set [4] deals with Hepatitis C virus isolate HC-J4. The experiment in a line: Ratio of IC50 for HCV genotype 1b J4 NS5Bdelta21 polymerase P495L mutant to IC50 for HCV genotype 1b J4 wild type N-terminal His-tagged NS5Bdelta21 polymerase. The essentials: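 IC50 measured in cell-free poly U/ATP double-stranded RNA synthesis assay for purified His-tagged NS5BΔ21 P495L mutant and wild type, both prepared identically by Ni-NTA purification. Mutant IC50 divided by wild-type IC50 and reported as fold difference. A Thumb Pocket I benzimidazole inhibitor served as control.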

The test system of the next data set is Huh-7. Put plainly: Cytotoxicity against human HuH7 cells up to 512 uM after 72 hrs by MTT assay. Type of data set: cell-based. Particulars: huh-7, 72 h. In a few lines: as §1
A general note: Tetrazolium dyes change colour on reduction, which living cells bring about.

Data set [5] relates to RNA-directed RNA polymerase (Hepacivirus hominis), O39930 [M423T]. Put plainly: Inhibition of HCV genotype 1b J4 NS5Bdelta21 polymerase M423T mutant expressed in Escherichia coli C41(DE3) assessed as amount of double-stranded RNA synthesis. Particulars: Hepatitis C virus isolate HC-J4. In a few lines: as §2
Chain of RNA-directed RNA polymerase (Hepacivirus hominis), O39930 [M423T] (O39930 entry or part of it M423T): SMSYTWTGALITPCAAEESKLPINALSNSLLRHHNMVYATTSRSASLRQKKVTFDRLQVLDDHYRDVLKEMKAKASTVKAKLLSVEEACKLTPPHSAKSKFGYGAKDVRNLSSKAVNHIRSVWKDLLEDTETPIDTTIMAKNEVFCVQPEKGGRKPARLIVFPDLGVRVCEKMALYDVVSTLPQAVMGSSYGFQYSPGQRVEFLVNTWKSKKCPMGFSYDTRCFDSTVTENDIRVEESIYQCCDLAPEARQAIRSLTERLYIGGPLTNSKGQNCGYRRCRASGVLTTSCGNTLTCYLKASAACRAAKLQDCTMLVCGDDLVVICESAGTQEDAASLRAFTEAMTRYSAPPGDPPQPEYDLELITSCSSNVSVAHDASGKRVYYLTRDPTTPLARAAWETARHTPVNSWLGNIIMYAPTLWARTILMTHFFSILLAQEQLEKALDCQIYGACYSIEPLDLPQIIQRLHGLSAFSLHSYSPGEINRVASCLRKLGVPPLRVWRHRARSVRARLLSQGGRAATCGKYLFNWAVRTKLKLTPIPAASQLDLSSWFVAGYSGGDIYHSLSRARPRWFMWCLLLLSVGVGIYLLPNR
Data set [6] deals with RNA-directed RNA polymerase (Hepacivirus hominis), O39930 [H95Q]. Put plainly: Inhibition of HCV genotype 1b J4 NS5Bdelta21 polymerase H95Q mutant expressed in Escherichia coli C41(DE3) assessed as amount of double-stranded RNA synthesis. Particulars: Hepatitis C virus isolate HC-J4. In a few lines: as §2
Chain of RNA-directed RNA polymerase (Hepacivirus hominis), O39930 [H95Q] (O39930 entry or part of it H95Q): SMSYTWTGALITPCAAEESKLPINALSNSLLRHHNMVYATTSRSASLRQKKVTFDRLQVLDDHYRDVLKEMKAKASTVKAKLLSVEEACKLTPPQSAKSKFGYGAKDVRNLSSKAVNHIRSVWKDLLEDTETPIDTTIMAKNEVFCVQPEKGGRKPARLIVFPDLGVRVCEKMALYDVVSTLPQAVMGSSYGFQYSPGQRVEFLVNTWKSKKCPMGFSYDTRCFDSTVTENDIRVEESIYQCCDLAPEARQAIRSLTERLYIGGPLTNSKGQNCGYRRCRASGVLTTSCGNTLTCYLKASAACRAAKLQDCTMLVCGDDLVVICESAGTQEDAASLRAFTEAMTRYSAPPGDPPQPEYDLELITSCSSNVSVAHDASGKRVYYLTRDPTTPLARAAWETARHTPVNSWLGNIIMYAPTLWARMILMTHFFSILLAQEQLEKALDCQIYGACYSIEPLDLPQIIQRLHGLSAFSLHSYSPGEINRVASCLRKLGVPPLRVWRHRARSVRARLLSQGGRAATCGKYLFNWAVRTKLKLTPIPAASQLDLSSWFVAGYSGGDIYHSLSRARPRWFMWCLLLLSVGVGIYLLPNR
The subject of a further data set is Hepatitis C virus. The experiment in a line: Antiviral activity against HCV JFH-1 assessed as inhibition of viral replication by cell based assay. Type of data set: functional, organism-based, Hepacivirus hominis.

Chain of RNA-directed RNA polymerase (Hepacivirus hominis), O39930 [C316Y] (O39930 entry or part of it C316Y): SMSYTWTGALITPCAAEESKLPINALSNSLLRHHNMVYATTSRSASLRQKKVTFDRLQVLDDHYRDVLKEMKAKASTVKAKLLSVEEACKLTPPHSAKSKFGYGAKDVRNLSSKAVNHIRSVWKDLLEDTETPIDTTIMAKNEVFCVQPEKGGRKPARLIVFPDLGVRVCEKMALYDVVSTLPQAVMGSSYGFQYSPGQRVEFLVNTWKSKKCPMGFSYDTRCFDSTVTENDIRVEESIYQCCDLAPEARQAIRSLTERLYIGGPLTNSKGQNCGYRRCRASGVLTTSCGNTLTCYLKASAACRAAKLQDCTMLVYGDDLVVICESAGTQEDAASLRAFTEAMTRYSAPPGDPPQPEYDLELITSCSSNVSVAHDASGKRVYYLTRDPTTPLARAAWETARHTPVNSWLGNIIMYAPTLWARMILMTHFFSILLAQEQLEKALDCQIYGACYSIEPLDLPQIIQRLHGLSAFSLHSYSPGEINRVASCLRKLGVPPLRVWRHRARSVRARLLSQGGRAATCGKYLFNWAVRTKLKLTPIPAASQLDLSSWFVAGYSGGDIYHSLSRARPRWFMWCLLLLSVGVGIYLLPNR

In the case of `O=C1/C(=C/c2ccc(O)cc2)Oc2cccc(O)c21`, the 50% inhibitory concentration (IC50) in data set [1] came to 5.9 µM; in the data set on Hepatitis C virus it was 18 µM. Besides, the Activity entry in the data set on HEK293 and with Huh-7 was “Non-toxic” each time. In addition, in data set [2], the inhibition amounted to 60%. The inhibition result in data set [3], in [5] and in [6] was “Active” each time. In [4], the Ratio IC50 was found to be 6.

As a reminder, the IC50 is the concentration at which inhibition is half-maximal. Usually inhibition stands for the relative decrease from the control value, in per cent.
